{"source": "ChEMBL document CHEMBL3853307", "about": "“Anti-inflammatory Effect of Methyl Gallate on Experimental Arthritis: Inhibition of Neutrophil Recruitment, Production of Inflammatory Mediators, and Activation of Macrophages” (J Nat Prod, 2016)", "key": {"Mus musculus": {"test_system": "Mus musculus", "test": "Antiinflammatory activity in C57BL/6 mouse assessed as inhibition of zymosan-induced mononuclear cells migration in articular cavity at 7 mg/kg, po administered 1 hr prior to zymosan challenge measured at 6 to 24 hrs", "type": "functional, organism-based", "outline": "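Male C57BL/6 mice, fasted overnight, dosed orally (vehicle saline/water, 200 μL) or i.p. 1 h before zymosan (500 μg in 25 μL saline, i.a., left knee). Knee swelling measured as change in transverse diameter from basal by digital caliper (mm). Synovial washes (PBS/EDTA) counted on a particle counter; differentials from May-Grünwald-Giemsa cytospins, cells ×10^5/cavity. Sampled at 6 and/or 24 h; seven mice/group.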"}, "J774.A1": {"test_system": "J774.A1", "test": "Antiinflammatory activity in mouse J774A.1 cells assessed as inhibition of zymosan and IFNgamma-induced cytoplasmic calcium flux at 1 uM preincubated for 1 hr followed by zymosan and IFNgamma addition measured over 10 mins by FLIPR assay", "type": "functional, cell-based", "outline": "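J774A.1 macrophages preincubated 1 h with HBSS or compound (1 μM), then stimulated with zymosan plus IFN-γ. Intracellular calcium followed over 600 s with a FLIPR Calcium Plus kit; mean signal from 360−600 s after stimulus used for analysis; quadruplicate wells.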"}}, "note": "Calls of active or inactive are those of the source. The rule behind the calls is not given here."}
{"compound": "COC(=O)c1cc(O)c(O)c(O)c1", "note": "[GALLIC ACID METHYL ESTER]", "values": [{"measurement": "inhibition", "setting": "Mus musculus", "value": "Active"}, {"measurement": "inhibition", "setting": "J774.A1", "value": "Active"}]}
